Converted amounts (≈) assume the structure as drawn.
What was measured:
[1] = Metabolic stability in mouse liver microsomes assessed as parent compound remaining at 1 uM incubated for 30 mins; assay type: ADME, Microsome; conditions: 0.5 h
Procedure, shortened: (§1)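 Test compound at 1 μM incubated 30 min with human, rat or mouse liver microsomes (1 mg/mL); parent remaining expressed as %.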

Cytochrome P450 3A4 = Cytochrome P450 3A4 (Homo sapiens, UniProt P08684); assay: Inhibition of recombinant CYP3A4 (unknown origin) by fluorescence-based assay; assay type: ADME
[2] = Apparent permeability from apical to basolateral membrane in MDCK-MDR1 cells; assay type: ADME, cell-based, Canis lupus familiaris; conditions: dog
Procedure, shortened: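 Apical-to-basolateral apparent permeability (×10⁻⁶ cm/s) measured across MDR1-MDCK cell monolayers.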

Cytochrome P450 2C19 = Cytochrome P450 2C19 (Homo sapiens, UniProt P33261); assay: Inhibition of recombinant CYP2C19 (unknown origin) by fluorescence-based assay; assay type: ADME
Procedure, shortened: (§2)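 Recombinant CYP isoforms (five tested) screened for inhibition in fluorescence-based assays; IC50 in μM.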

Cytochrome P450 2D6 = Cytochrome P450 2D6 (Homo sapiens, UniProt P10635); assay: Inhibition of recombinant CYP2D6 (unknown origin) by fluorescence-based assay; assay type: ADME; procedure, shortened: as §2
[3] = Metabolic stability in rat liver microsomes assessed as parent compound remaining at 1 uM incubated for 30 mins; assay type: ADME, Microsome; conditions: 0.5 h; procedure, shortened: as §1
Gamma-secretase = assay: Modulation of gamma secretase in human SH-SY5Y cells overexpressing wild type APP751 assessed as inhibition of amyloid beta (35 to 42 residues) formation incubated for overnight by ELISA; assay type: cell-based
Procedure, shortened: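 SHSY5Y-APP751 cells plated at 75K/well and incubated overnight at 37 °C, then treated 24 h over 10 concentrations ([…]–10 μM, 1:3.16 steps, in duplicate). Medium Aβ42 measured by sandwich ELISA (Aβ35–42 capture, AP-conjugated Aβ1–12 detection, CDP-Star luminescence) against an Aβ42 standard curve.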

Cytochrome P450 2C9 = Cytochrome P450 2C9 (Homo sapiens, UniProt P11712); assay: Inhibition of recombinant CYP2C9 (unknown origin) by fluorescence-based assay; assay type: ADME; procedure, shortened: as §2
[4] = Kinetic aqueous solubility of the compound in pH 7.4 PBS buffer by UV/Visible absorbance analysis; assay type: physicochemical; conditions: read-out: Kinetic_solubility
Procedure, shortened: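 Kinetic solubility determined in PBS at pH 7.4 by UV/Vis absorbance, reported in μM.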

[5] = Metabolic stability in human liver microsomes assessed as parent compound remaining at 1 uM incubated for 30 mins; assay type: ADME, Microsome; conditions: microsomes, 0.5 h, 1 µM; procedure, shortened: as §1
Cytochrome P450 1A2 = target: T1, Cytochrome P450 1A2 (Homo sapiens, UniProt P05177); assay: Inhibition of recombinant CYP1A2 (unknown origin) by fluorescence-based assay; assay type: ADME; procedure, shortened: as §2
T1 sequence (P05177 whole entry): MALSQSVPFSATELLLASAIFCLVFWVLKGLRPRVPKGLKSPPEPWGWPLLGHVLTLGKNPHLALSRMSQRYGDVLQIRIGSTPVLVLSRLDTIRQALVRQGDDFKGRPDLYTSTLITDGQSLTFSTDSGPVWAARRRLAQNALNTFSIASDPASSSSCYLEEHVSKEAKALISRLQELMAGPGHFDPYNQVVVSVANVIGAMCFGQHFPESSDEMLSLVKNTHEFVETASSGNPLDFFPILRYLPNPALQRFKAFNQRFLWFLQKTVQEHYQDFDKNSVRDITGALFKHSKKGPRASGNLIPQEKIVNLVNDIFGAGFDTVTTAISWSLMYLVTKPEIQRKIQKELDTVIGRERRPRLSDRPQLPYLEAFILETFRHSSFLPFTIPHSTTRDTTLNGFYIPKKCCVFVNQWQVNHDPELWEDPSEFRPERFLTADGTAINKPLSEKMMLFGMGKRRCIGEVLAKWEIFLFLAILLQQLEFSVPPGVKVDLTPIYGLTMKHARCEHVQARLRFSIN

[6] = target: Voltage-gated inwardly rectifying potassium channel KCNH2 (Homo sapiens, UniProt Q12809); assay: Inhibition of human ERG expressed in HEK293 cells by patch clamp assay; assay type: cell-based
[7] = Ratio of drug concentration in CD-1 mouse brain to plasma at 5 mg/kg, po measured after 1 hr; assay type: ADME, organism-based
Procedure, shortened: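 Male CD-1 mice dosed once iv (1 mg/kg) or by oral gavage (5 mg/kg). Brain and plasma collected 1 h post dose (n=3/timepoint). Drug levels by HPLC/MS/MS; brain/plasma ratio calculated from these levels.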

[8] = AUC infinity in CD-1 mouse at 5 mg/kg, po administered as single dose measured up to 24 hrs; assay type: ADME, organism-based; parameters: route oral, dose 5 mg/kg, time <=24; conditions: in vivo
Procedure, shortened: (§3)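 Male CD-1 mice, 6–8 weeks old, single dose by tail vein (1 mg/kg, 3% NMP/45% PEG300/12% ethanol/40% water) or oral gavage (5 mg/kg, 5% NMP/95% PEG300). Retro-orbital plasma sampled 0.083 (iv only) to 24 h, n=3/timepoint, and analysed by HPLC/MS/MS. Non-compartmental analysis. Half-life taken from the terminal phase using ≥3 non-zero points after Tmax.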

[9] = AUC infinity in CD-1 mouse at 1 mg/kg, iv administered as single dose measured up to 24 hrs; assay type: ADME, organism-based; parameters: route intravenous, dose 1 mg/kg, time <=24; conditions: in vivo; procedure, shortened: as §3
[10] = Cmax in CD-1 mouse at 1 mg/kg, iv administered as single dose measured up to 24 hrs; assay type: ADME, organism-based; parameters: route intravenous, dose 1 mg/kg, time <=24; conditions: in vivo; procedure, shortened: as §3
[11] = Half life in CD-1 mouse at 1 mg/kg, iv administered as single dose measured up to 24 hrs; assay type: ADME, organism-based; conditions: mouse, in vivo, 1 mg/kg, 24 h; procedure, shortened: as §3
[12] = Tmax in CD-1 mouse at 5 mg/kg, po administered as single dose measured up to 24 hrs; assay type: ADME, organism-based; conditions: in vivo
Procedure, shortened: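 Male CD-1 mice, 6–8 weeks old, single oral gavage dose in 5% NMP/95% PEG300. Plasma (K3EDTA, retro-orbital, under isoflurane) taken at 0.25, 0.5, 1, 2, 4, 8 and 24 h, n=3/timepoint, analysed by HPLC/MS/MS. Non-compartmental extravascular analysis (Model 200); Tmax taken directly from the data.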

[13] = Cmax in CD-1 mouse at 5 mg/kg, po administered as single dose measured up to 24 hrs; assay type: ADME, organism-based; parameters: route oral, dose 5 mg/kg, time <=24; conditions: in vivo; procedure, shortened: as §3
[14] = Tmax in CD-1 mouse at 1 mg/kg, iv administered as single dose measured up to 24 hrs; assay type: ADME, organism-based; conditions: in vivo
Procedure, shortened: (§4)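 Male CD-1 mice, 6–8 weeks old, single tail-vein dose in 3% NMP/45% PEG300/12% ethanol/40% sterile water. Retro-orbital plasma (K3EDTA) taken at 0.083, 0.25, 0.5, 1, 2, 4, 8 and 24 h, n=3/timepoint, analysed by HPLC/MS/MS. Non-compartmental analysis (Model 201, uniform weighting); Tmax read directly from the data.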

[15] = Ratio of drug concentration in CD-1 mouse brain to plasma at 0.4 mg/kg, iv measured after 1 hr; assay type: ADME, organism-based
[16] = AUClast in CD-1 mouse at 5 mg/kg, po administered as single dose measured up to 24 hrs; assay type: ADME, organism-based; parameters: route oral, dose 5 mg/kg, time <=24; conditions: in vivo; procedure, shortened: as §3
[17] = AUClast in CD-1 mouse at 1 mg/kg, iv administered as single dose measured up to 24 hrs; assay type: ADME, organism-based; parameters: route intravenous, dose 1 mg/kg, time <=24; conditions: in vivo; procedure, shortened: as §3
[18] = Volume of distribution at steady state in CD-1 mouse at 1 mg/kg, iv administered as single dose measured up to 24 hrs; assay type: ADME, organism-based; conditions: in vivo; procedure, shortened: as §4
[19] = Oral bioavailability in CD-1 mouse at 5 mg/kg administered as single dose measured up to 24 hrs; assay type: ADME, organism-based; conditions: in vivo
Procedure, shortened: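 CD-1 mouse PK after single iv (1 mg/kg) and oral gavage (5 mg/kg) dosing, with plasma sampled to 24 h (n=3/timepoint) and measured by HPLC/MS/MS. F(%) = (AUC0-inf po × Dose iv)/(AUC0-inf iv × Dose po) × 100.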

Cytochrome P450 2C9, sequence (P11712 whole entry): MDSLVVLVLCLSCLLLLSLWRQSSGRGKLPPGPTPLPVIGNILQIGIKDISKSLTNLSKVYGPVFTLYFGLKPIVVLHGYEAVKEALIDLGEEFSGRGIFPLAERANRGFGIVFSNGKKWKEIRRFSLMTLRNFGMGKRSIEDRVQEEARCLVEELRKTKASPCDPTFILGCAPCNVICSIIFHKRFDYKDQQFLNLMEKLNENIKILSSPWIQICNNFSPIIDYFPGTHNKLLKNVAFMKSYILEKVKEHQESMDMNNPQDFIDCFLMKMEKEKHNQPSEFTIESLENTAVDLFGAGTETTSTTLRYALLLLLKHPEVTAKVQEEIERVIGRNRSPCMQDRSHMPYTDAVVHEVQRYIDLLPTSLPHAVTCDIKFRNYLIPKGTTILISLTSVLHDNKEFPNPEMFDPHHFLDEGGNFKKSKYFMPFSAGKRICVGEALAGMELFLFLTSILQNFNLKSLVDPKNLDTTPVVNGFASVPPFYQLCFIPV
Cytochrome P450 2D6, sequence (P10635 whole entry): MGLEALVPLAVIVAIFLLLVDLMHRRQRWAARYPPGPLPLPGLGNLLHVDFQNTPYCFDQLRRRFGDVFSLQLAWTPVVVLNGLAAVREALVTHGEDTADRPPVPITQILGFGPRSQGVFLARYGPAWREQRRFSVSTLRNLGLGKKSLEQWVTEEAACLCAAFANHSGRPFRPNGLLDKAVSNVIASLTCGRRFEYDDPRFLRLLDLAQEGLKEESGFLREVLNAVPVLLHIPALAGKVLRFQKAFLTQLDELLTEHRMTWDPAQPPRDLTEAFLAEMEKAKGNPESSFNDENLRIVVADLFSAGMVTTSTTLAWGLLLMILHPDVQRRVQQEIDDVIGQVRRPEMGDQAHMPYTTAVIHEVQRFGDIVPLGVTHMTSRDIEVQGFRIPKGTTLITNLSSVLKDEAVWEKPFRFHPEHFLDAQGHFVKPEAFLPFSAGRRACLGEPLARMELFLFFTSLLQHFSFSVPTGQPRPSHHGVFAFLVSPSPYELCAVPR
Cytochrome P450 2C19, sequence (P33261 whole entry, canonical isoform): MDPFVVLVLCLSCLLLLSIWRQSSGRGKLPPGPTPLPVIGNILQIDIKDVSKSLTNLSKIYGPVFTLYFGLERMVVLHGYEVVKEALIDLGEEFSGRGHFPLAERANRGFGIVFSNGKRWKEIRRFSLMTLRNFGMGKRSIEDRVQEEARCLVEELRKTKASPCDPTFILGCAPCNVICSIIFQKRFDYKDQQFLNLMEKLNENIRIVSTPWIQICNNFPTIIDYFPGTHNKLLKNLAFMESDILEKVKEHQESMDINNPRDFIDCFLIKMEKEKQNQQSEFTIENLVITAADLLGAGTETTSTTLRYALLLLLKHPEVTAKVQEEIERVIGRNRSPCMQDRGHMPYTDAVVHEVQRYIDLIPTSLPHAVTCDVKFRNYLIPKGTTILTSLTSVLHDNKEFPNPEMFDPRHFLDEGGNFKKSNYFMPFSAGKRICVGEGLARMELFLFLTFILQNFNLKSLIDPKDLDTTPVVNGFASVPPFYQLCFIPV
Cytochrome P450 3A4, sequence (P08684 whole entry): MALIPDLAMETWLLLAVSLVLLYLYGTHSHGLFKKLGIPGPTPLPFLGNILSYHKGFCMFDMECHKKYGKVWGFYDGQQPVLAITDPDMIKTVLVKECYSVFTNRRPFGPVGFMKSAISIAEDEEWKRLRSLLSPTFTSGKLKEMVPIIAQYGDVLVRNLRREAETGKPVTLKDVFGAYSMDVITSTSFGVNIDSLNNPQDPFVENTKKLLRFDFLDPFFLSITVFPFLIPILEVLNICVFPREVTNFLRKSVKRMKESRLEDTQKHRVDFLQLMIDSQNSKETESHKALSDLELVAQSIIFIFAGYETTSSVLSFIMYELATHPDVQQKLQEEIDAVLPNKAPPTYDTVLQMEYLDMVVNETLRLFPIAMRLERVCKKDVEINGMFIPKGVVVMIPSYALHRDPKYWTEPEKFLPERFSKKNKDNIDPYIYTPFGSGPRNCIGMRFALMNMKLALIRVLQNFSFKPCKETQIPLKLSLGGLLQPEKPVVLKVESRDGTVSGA
Voltage-gated inwardly rectifying potassium channel KCNH2, sequence (Q12809 whole entry): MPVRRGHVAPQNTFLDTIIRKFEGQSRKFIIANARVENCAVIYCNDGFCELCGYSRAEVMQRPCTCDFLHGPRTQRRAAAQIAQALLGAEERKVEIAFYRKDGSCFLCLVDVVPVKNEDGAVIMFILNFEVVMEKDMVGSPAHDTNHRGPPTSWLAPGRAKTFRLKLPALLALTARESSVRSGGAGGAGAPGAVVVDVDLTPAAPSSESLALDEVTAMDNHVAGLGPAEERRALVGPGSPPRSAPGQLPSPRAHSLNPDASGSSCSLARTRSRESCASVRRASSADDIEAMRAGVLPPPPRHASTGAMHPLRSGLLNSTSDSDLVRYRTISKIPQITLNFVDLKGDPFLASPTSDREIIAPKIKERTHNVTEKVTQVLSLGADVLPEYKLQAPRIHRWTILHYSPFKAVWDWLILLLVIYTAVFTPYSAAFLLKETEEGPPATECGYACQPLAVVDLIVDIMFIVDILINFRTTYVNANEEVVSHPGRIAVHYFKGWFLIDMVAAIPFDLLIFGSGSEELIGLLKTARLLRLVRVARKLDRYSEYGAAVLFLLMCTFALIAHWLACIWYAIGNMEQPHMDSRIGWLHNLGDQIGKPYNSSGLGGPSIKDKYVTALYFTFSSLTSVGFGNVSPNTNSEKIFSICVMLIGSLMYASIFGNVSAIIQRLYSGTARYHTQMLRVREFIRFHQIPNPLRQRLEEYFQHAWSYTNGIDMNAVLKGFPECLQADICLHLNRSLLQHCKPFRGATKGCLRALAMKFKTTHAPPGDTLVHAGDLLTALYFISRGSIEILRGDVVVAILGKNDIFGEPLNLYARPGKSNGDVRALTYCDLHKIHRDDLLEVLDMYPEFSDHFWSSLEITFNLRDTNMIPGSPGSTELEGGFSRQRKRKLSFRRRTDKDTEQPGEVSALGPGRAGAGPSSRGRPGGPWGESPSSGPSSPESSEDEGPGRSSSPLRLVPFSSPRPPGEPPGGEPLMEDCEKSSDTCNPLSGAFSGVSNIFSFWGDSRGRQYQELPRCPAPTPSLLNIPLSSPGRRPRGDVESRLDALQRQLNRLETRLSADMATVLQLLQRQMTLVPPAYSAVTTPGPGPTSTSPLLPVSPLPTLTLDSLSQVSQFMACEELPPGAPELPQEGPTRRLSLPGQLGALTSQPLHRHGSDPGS

## COc1nc(-c2csc(Nc3c4c(nn3CC(F)(F)F)CCC4)n2)ccc1-n1cnc(C)c1
[1]
  Stabilty: 46%
Cytochrome P450 3A4
  IC50: 1.4 µM
[2]
  Papp: 17.6 10^-6 cm/s
Cytochrome P450 2C19
  IC50: 7.1 µM
Cytochrome P450 2D6
  IC50: > 100 µM
[3]
  Stabilty: 72%
Gamma-secretase
  IC50: 0.036 µM
Cytochrome P450 2C9
  IC50: 11 µM
[4]
  solubility kinetic: 22 µM (≈ 10.5 µg/mL)
[5]
  Stabilty: 66%
Cytochrome P450 1A2
  IC50: 27 µM

## COc1nc(-c2csc(Nc3c4c(nn3CC(C)(C)O)CCCC4)n2)ccc1-n1cnc(C)c1
[1]
  Stabilty: 78%
[2]
  Papp: 17.5 10^-6 cm/s
Cytochrome P450 2C19
  IC50: 3.9 µM
Cytochrome P450 2D6
  IC50: > 100 µM
[3]
  Stabilty: 57%
Gamma-secretase
  IC50: 0.038 µM
Cytochrome P450 2C9
  IC50: 9 µM
[4]
  solubility kinetic: 22 µM (≈ 10.6 µg/mL)
[5]
  Stabilty: 12%
Cytochrome P450 1A2
  IC50: > 100 µM

## COc1nc(-c2csc(Nc3c4c(nn3CCF)CCC4)n2)ccc1-n1cnc(C)c1
[1]
  Stabilty: 60%
Cytochrome P450 3A4
  IC50: 10.5 µM
[6]
  IC50: 2.88 µM
Cytochrome P450 2C19
  IC50: 35 µM
Cytochrome P450 2D6
  IC50: > 100 µM
[3]
  Stabilty: 68%
Gamma-secretase
  IC50: 0.064 µM
Cytochrome P450 2C9
  IC50: > 100 µM
[4]
  solubility kinetic: 23 µM (≈ 10.1 µg/mL)
[5]
  Stabilty: 58%
Cytochrome P450 1A2
  IC50: > 100 µM

## COc1nc(-c2csc(Nc3c4c(nn3CCO)CCCC4)n2)ccc1-n1cnc(C)c1
[1]
  Stabilty: 58%
Cytochrome P450 3A4
  IC50: 30 µM
[2]
  Papp: 18 10^-6 cm/s
[6]
  IC50: 2.63 µM
Cytochrome P450 2C19
  IC50: 76 µM
Cytochrome P450 2D6
  IC50: > 100 µM
[3]
  Stabilty: 78%
Gamma-secretase
  IC50: 0.144 µM
Cytochrome P450 2C9
  IC50: > 100 µM
[4]
  solubility kinetic: 31 µM (≈ 14 µg/mL)
[5]
  Stabilty: 40%
Cytochrome P450 1A2
  IC50: > 100 µM

## CCn1nc(C(F)(F)F)cc1Nc1nc(-c2ccc(-n3cnc(C)c3)c(OC)n2)cs1
[1]
  Stabilty: 71%
Cytochrome P450 3A4
  IC50: 5.3 µM
[7]
  BPR: 0.62
[2]
  Papp: 23.3 10^-6 cm/s
[8]
  AUC: 2369 ng·h/mL
[9]
  AUC: 623 ng·h/mL
[10]
  Cmax: 359 ng/mL
[11]
  t1/2: 1.6 h
[12]
  Tmax: 1 h
Cytochrome P450 2C19
  IC50: 12 µM
Cytochrome P450 2D6
  IC50: > 100 µM
[3]
  Stabilty: 96%
[13]
  Cmax: 470 ng/mL
[14]
  Tmax: 4.98 min
[15]
  BPR: 0.73
Gamma-secretase
  IC50: 0.058 µM
[16]
  AUClast: 1727 ng·h/mL
[17]
  AUClast: 605 ng·h/mL
Cytochrome P450 2C9
  IC50: 47 µM
[4]
  solubility kinetic: 15 µM (≈ 6.74 µg/mL)
[5]
  Stabilty: 84%
[18]
  Vdss: 3.64 L/kg
Cytochrome P450 1A2
  IC50: 9.1 µM
[19]
  F: 76%
